From ChEMBL document CHEMBL1782048, “Novel 1-(2-aminopyrazin-3-yl)methyl-2-thioureas as potent inhibitors of mitogen-activated protein kinase-activated protein kinase 2 (MK-2)” (Bioorg Med Chem Lett, 2009) come the findings set out here.

Data set [1] addresses MAP kinase-activated protein kinase 2 (Homo sapiens, UniProt P49137). Put plainly: Inhibition of MK2 using biotin-LCAYSRALSRQLSSGVSEIRH substrate.
For another data set, the system named is THP-1. Put plainly: Inhibition of LPS-induced TNFalpha production in human THP1 cells after 4 hrs by ELISA. Particulars: THP-1, 4 h.
For data set [2], the target named is Ribosomal protein S6 kinase alpha-1 (Homo sapiens) (UniProt Q15418). Put plainly: Inhibition of RPS6KA1 at 10 uM.
Chain of Ribosomal protein S6 kinase alpha-1 (Homo sapiens) (Q15418 whole entry): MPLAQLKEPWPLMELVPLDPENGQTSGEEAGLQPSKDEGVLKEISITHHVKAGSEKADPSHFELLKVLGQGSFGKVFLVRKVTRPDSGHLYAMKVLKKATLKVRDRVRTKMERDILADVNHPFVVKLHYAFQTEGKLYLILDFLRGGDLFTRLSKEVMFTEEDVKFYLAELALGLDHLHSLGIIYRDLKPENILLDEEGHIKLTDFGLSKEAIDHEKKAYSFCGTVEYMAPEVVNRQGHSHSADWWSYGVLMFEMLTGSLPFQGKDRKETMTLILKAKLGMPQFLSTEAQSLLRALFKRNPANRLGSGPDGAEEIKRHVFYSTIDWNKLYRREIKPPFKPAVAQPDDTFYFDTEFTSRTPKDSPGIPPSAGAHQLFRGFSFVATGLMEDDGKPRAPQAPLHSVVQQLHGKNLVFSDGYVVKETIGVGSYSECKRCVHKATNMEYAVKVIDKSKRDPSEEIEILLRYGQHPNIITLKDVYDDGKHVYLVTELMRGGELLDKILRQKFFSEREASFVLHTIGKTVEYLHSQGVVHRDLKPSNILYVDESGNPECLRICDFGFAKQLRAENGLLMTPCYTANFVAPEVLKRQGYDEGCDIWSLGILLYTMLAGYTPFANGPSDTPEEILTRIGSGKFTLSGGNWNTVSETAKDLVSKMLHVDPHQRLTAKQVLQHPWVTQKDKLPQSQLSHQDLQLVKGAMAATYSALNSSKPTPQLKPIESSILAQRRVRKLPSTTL
The nature of data set [3]: Inhibition of AMPK at 10 uM.
The nature of data set [4]: Clearance in rat. It counts as ADME, organism-based. The conditions noted are these: in vivo.
The nature of data set [5]: Half life in rat. It counts as ADME, organism-based. The conditions noted are these: in vivo.
For another data set, the species on record is Rattus norvegicus. The experiment in a line: Normalized AUC in rat. The conditions noted are these: in vivo. It counts as ADME, organism-based.
The nature of data set [6]: Oral bioavailability AUC in rat. It counts as ADME, organism-based. Particulars: in vivo.
For the next data set, the system named is Mus musculus. Put plainly: Antiinflammatory activity in BALB/c mouse assessed as inhibition of LPS-stimulated TNFalpha production at 10 mg/kg, iv after 1.5 hrs. It counts as functional. The method, boiled down: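 Female Balb/c mice, 12 weeks old, dosed iv at 10 mg/kg in DMSO/Cremophor/saline (or vehicle alone) just before injection of 10 µg/mouse LPS (E. coli serotype 0111:B4) plus 800 mg/kg D-galactosamine in saline. Animals euthanized 90 min later; plasma TNF measured by ELISA.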

Data set [7] addresses Ribosomal protein S6 kinase alpha-5 (Homo sapiens) (UniProt O75582). Put plainly: Inhibition of RPS6KA5 at 10 uM.
Data set [8] has as its target T1, MAP kinase-activated protein kinase 5 (Homo sapiens) (UniProt Q8IW41).
T1 sequence (whole entry): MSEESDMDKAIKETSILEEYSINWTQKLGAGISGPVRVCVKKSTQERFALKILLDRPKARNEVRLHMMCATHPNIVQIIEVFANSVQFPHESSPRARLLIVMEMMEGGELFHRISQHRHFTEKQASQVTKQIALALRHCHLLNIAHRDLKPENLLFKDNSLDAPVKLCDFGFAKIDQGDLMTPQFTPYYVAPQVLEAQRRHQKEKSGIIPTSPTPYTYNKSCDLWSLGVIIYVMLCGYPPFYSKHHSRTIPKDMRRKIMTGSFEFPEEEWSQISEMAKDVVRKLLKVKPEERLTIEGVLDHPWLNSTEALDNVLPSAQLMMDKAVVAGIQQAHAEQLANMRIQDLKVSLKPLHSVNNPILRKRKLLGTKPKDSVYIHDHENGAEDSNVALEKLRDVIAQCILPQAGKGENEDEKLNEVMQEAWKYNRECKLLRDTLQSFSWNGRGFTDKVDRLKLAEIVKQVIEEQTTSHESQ
The experiment in a line: Inhibition of MK5 at 1 uM.

Bounds are passed on as bounds.

Chain of MAP kinase-activated protein kinase 2 (P49137 whole entry): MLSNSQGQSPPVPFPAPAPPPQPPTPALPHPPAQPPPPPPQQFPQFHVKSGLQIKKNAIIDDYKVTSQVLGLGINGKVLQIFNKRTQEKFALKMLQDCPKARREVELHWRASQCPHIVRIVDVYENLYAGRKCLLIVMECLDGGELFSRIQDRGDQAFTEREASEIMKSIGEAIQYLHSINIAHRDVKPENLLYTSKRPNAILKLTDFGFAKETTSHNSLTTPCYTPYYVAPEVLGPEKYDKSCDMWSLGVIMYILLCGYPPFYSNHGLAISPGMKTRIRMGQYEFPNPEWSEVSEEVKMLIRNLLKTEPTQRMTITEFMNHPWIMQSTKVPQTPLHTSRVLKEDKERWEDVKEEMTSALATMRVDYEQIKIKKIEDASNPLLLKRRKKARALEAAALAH
Chain of Ribosomal protein S6 kinase alpha-5 (Homo sapiens) (O75582 whole entry, looked up): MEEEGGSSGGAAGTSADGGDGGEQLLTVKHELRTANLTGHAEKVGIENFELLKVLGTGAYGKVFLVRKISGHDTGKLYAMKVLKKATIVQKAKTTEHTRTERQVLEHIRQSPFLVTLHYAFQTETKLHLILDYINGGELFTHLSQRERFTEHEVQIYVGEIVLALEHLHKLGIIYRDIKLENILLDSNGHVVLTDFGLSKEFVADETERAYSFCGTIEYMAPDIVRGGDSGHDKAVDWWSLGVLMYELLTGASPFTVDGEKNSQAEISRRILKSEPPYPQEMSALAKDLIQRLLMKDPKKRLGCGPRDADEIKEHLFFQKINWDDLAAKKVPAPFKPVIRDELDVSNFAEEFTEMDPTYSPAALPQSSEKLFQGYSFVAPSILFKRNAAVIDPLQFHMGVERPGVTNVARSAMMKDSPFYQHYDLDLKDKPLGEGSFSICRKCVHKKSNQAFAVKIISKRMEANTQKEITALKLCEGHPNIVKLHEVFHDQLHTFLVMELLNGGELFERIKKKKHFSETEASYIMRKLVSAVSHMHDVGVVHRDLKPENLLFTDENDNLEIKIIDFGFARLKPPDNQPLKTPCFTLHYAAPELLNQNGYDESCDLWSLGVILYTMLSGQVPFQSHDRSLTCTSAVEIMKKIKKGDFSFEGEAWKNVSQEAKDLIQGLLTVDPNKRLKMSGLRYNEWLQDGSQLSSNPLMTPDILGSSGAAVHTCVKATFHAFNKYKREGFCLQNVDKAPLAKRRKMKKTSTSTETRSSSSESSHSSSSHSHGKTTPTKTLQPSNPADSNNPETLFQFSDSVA

In the case of `Cc1cnc(N)c(CNC(=S)Nc2ccc3[nH]c(=O)[nH]c3c2)n1`, the IC50 in data set [1] is 15 µM.

Turning to `Nc1ncc(Cl)nc1CNC(=S)Nc1ccc(Cl)c(Cl)c1`, in data set [1], the IC50 was 40 µM.

As for `CSc1nc(N)c(CNC(=S)Nc2ccccc2)nc1Cl`, in data set [1], the IC50 is above 50 µM.

`Nc1ncc(Cl)nc1CNC(=S)Nc1cc(Cl)cc(Cl)c1` gave an IC50 in data set [1] of 27 µM.

`Nc1ncc(C(F)(F)F)nc1CNC(=S)Nc1ccccc1` had an IC50 in [1] above 50 µM.

As to `Nc1ncc(Cl)nc1CNC(=S)NC1CCCC1`, the IC50 in data set [1] came out at 53 µM.

`CCN(CC)CCCNC(=S)NCc1nc(Cl)cnc1N`: the concentration for half-maximal inhibition (IC50) in [1] was above 50 µM.

Regarding `CCOc1nc(N)c(CNC(=S)Nc2ccccc2)nc1Cl`, the IC50 in data set [1] was above 50 µM.

The compound `Nc1ncc(Cl)nc1CNC(=S)NCc1ccccc1` displayed an IC50 in [1] of 36 µM.

As to `Cc1ccc(NC(=S)NCc2nc(Cl)cnc2N)cc1`, the IC50 in data set [1] amounted to 2.7 µM.

On to `CCCc1cnc(N)c(CNC(=S)Nc2ccc(NC(=O)OC(C)(C)C)cc2)n1`, for which the IC50 in [1] turned out to be 0.045 µM; with THP-1, 3 µM. Besides, the inhibition in data set [2], in data set [3] and in [7] was above 70% throughout. In addition, in data set [4], the clearance is 2.5 mL/min/kg. In data set [5], this compound gave a half-life of 48 min. The AUC/dose in the data set listed under Rattus norvegicus is 3.3 µM·kg·h/mg. The bioavailability in data set [6] came to 19%. The inhibition in vivo at 10 mg/kg with Mus musculus was determined as 62%.

The compound `CC(C)(C)NC(=O)Nc1ccc(NC(=S)NCc2nc(C3CC3)cnc2N)cc1` yielded a concentration for half-maximal inhibition (IC50) in the data set on THP-1 of 1.4 µM.

`Nc1ncc(Cl)nc1CNC(=S)Nc1ccccc1Cl` yielded an IC50 in [1] of 1.1 µM.

In data set [1], `Cc1cnc(N)c(CNC(=S)Nc2ccc3c(c2)CC(=O)N3)n1` gave an IC50 of 27 µM.

In [1], `CC(C)NC(=S)NCc1nc(Cl)cnc1N` returned an IC50 of 13 µM.

In turn, `Nc1ncc(Cl)nc1CNC(=S)Nc1ccccc1F` displayed a concentration for half-maximal inhibition (IC50) in data set [1] of 2 µM.

In data set [1], `Cc1cnc(N)c(CNC(=S)Nc2ccc3oc(=O)[nH]c3c2)n1` displayed an IC50 of 14 µM.

Compound `Cc1cnc(N)c(CNC(=S)Nc2ccc3c(c2)[nH]c(=O)n3C)n1` had an IC50 in data set [1] above 20 µM.

`CCCc1cnc(N)c(CNC(=S)Nc2ccc3[nH]c(=O)oc3c2)n1` gave an IC50 in the data set on THP-1 of 0.75 µM. In [8], this compound returned an inhibition above 70%. The same compound showed a clearance in data set [4] of 12.9 mL/min/kg. In addition, the half-life in [5] is 18 min. The compound also had an AUC/dose in the data set listed under Rattus norvegicus of 0.3 µM·kg·h/mg. This compound also registered a bioavailability in data set [6] of 8%. The inhibition in vivo at 10 mg/kg in the data set on Mus musculus was 70%.

For the compound `CC(C)(C)NC(=S)NCc1nc(Cl)cnc1N`, the half-maximal inhibitory concentration (IC50) in data set [1] was found to be 2.5 µM.

`Nc1ncc(Cl)nc1CNC(=S)Nc1ccc(Cl)cc1Cl`: the IC50 in data set [1] worked out at 4.3 µM.

With `Nc1ncc(Cl)nc1CNC(=S)Nc1cccc(Cl)c1`, the half-maximal inhibitory concentration (IC50) in data set [1] was determined as 11.3 µM.

For `Cc1cnc(N)c(CNC(=S)Nc2ccc3[nH]c(=O)sc3c2)n1`, the IC50 in [1] came out at 15 µM.

`Nc1ncc(Cl)nc1CNC(=S)Nc1ccc(-n2cnnn2)cc1` came in with an IC50 in data set [1] above 40 µM.

In the data set on THP-1, `CC(C)(C)OC(=O)Nc1ccc(NC(=S)NCc2nc(C3CC3)cnc2N)cc1` showed an IC50 of 3.2 µM.

`Cc1cccc(NC(=S)NCc2nc(Cl)cnc2N)c1` registered a concentration for half-maximal inhibition (IC50) in data set [1] of 9.3 µM.

The compound `Nc1ncc(Cl)nc1CNC(=S)Nc1ccccc1-c1ccccc1` gave an IC50 in data set [1] above 20 µM.

In the case of `Nc1ncc(Cl)nc1CNC(=S)NCCc1ccccc1`, the IC50 in data set [1] was above 50 µM.

Regarding `Cc1ccccc1NC(=S)NCc1nc(Cl)cnc1N`, the IC50 in [1] is 3.6 µM.

`Nc1ncc(Cl)nc1CNC(=S)Nc1cccc2ccccc12`: in [1], the IC50 came to 3.2 µM.

In the case of `Cc1cnc(N)c(CNC(=S)Nc2ccc(NC(=O)Cc3ccccc3)cc2)n1`, the IC50 in data set [1] came to 3.8 µM.

In the data set with THP-1, `CCc1cnc(N)c(CNC(=S)Nc2ccc(NC(=O)OC(C)(C)C)cc2)n1` gave an IC50 of 4 µM.

In [1], `Cc1cnc(N)c(CNC(=S)Nc2ccc(NC(=O)c3ccccc3)cc2)n1` registered an IC50 of 0.58 µM.

Consider `Nc1ncc(Cl)nc1CNC(=S)NC1CCCCCC1`, for which 35 µM corresponded to half-maximal inhibition in data set [1] (IC50).

For `Cc1cnc(N)c(CNC(=S)Nc2ccc(NC(=O)Oc3ccccc3)cc2)n1`, inhibition in data set [1] was half-maximal at 0.73 µM (IC50).

As to `Nc1ncc(Cl)nc1CNC(=S)Nc1ccc(Cl)cc1`, half-maximal inhibition in [1] (IC50) was put at 3.7 µM.

With `Nc1ncc(Cl)nc1CNC(=S)Nc1ccc(Br)cc1`, the IC50 in [1] amounted to 3.1 µM.

In data set [1], `Nc1ccc(NC(=S)NCc2nc(Cl)cnc2N)cc1` came in with a 50% inhibitory concentration (IC50) of 2 µM.

Take `Nc1ncc(C2CC2)nc1CNC(=S)Nc1ccc2[nH]c(=O)oc2c1`: the IC50 in [1] was 0.015 µM; in the data set on THP-1 it was 1.7 µM. In the data set with Mus musculus, the inhibition in vivo at 10 mg/kg was determined as 75%.

Consider `Nc1ncc(Cl)nc1CNC(=S)NC(=O)c1ccccc1`, for which, in [1], the IC50 was determined as 91 µM.

Compound `Nc1ncc(Cl)nc1CNC(=S)NC1CC1` showed an IC50 in data set [1] of 12 µM.

Compound `CCCCc1cnc(N)c(CNC(=S)Nc2ccc3[nH]c(=O)oc3c2)n1` registered an IC50 with THP-1 of 3.8 µM.

In data set [1], `CN(C)c1nc(N)c(CNC(=S)Nc2ccccc2)nc1Cl` had an IC50 above 50 µM.
